Experimental data taken from paper PMC11847389 (BMC Chemistry, 2025).

Columns and labels:
CLL/SLL patients = conditions: 323 patients; cited from earlier work
[1] = tested on: patients with covalent BTKi-pretreated CLL; conditions: cited from earlier work
mutant BTK C481S = conditions: cited from earlier work
mutant BTK C481R = conditions: cited from earlier work
[2] = in vitro, independent of concentration; ref package insert of JAYPIRCA; cited from earlier work
[3] = Pharmacokinetic study of pirtobrutinib in rats; format: in vivo, Sprague–Dawley rats
How it was run: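 Six male Sprague–Dawley rats (8 weeks, 230 g ± 10 g), fasted 12 h, got a single intragastric 10 mg·kg-1 suspension in 0.5% CMC-Na. Ophthalmic-vein blood (200 µL, EDTA-K2) was drawn pre-dose and at 0.25–48 h; plasma was frozen at -80 °C. Plasma underwent cold-methanol protein precipitation with IS, then C18 UHPLC-MS/MS (0.5–500 ng/mL calibration). Parameters came from non-compartmental analysis.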

mutant BTK C481T = conditions: cited from earlier work
[4] = ref package insert of JAYPIRCA, cited from earlier work
[5] = cited from earlier work
[6] = Stability of pirtobrutinib in rat plasma under different storage conditions; format: in vitro ADME; conditions: for Stability RE %: n = 6
How it was run: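 Blank rat plasma was spiked 1:10 with working solution to make QCs of 1, 25 and 400 ng/mL, six replicates each. These were held at room temperature 4 h, in the autosampler at 4 °C 24 h, through three freeze-thaw cycles, or at -80 °C 30 days. Samples then underwent cold-methanol protein precipitation with IS and UHPLC-MS/MS; RSD% and RE% were reported.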

[7] = tested on: CYP3A4, UGT1A8 and UGT1A9; conditions: ref package insert of JAYPIRCA; cited from earlier work
[8] = male, Sprague-Dawley, rat, plasma, po, 10 mg/kg

- plasma concentration at last sampling timepoint ([3]; 48 h after intragastric 10 mg·kg−1, LLOQ 0.5 ng/ml): below the LLOQ
- concentration at 0.25 h ([3]; male, Sprague-Dawley, rat, plasma, oral, 10 mg·kg−1): 140 ng/mL
- AUC(0-inf) [3, 8]: 2350 ± 582 ng·h/mL
- AUC(0-t) [3, 8]: 2340 ± 578 ng·h/mL
- Cmax [3, 8]: 344 ± 56.6 ng/mL
- MRT inf [3, 8]: 5.15 ± 0.94 h
- MRT last [3, 8]: 5.05 ± 0.923 h
- Tmax [3, 8]: 1.08 ± 0.736 h
- half-life [3, 8]: 2.95 ± 0.121 h
- Stability RE % ([6]; 1.0 ng/mL, autosampler 4 ℃, 24 h after preparation): -6.9%
- Stability RE % ([6]; 25 ng/mL, autosampler 4 ℃, 24 h after preparation): -9.4%
- Stability RE % ([6]; 400 ng/mL, autosampler 4 ℃, 24 h after preparation): -11.7%
- Stability RE% value, three QC samples ([6]; all four storage conditions, absolute (±) value): < 11.7%
- Stability RE % ([6]; rat plasma, 1.0 ng/mL, -80 ℃, 30 days): -1.8%
- Stability RE % ([6]; rat plasma, 1.0 ng/mL, room temperature, 4 h): 0%
- Stability RE % ([6]; rat plasma, 1.0 ng/mL, three freeze-thaw): -3.7%
- Stability RE % ([6]; rat plasma, 25 ng/mL, -80 ℃, 30 days): 9.4%
- Stability RE % ([6]; rat plasma, 25 ng/mL, room temperature, 4 h): 1.7%
- Stability RE % ([6]; rat plasma, 400 ng/mL, three freeze-thaw): 6.0%
- Stability in plasma ([6]; several storage and handling conditions): stable
Compound: COc1ccc(F)cc1C(=O)NCc1ccc(-c2nn([C@@H](C)C(F)(F)F)c(N)c2C(N)=O)cc1 [Pirtobrutinib]
- dose-limiting toxicities (CLL/SLL patients): no dose-limiting toxicities
- patients discontinuing medication due to treatment-related AEs (CLL/SLL patients): 1%
- ORR versus venetoclax monotherapy [1]: significantly higher
- inhibition of autophosphorylation of Y223 (mutant BTK C481S): can inhibit
- inhibition of autophosphorylation of Y223 (mutant BTK C481R): can inhibit
- human protein binding [2]: 96%
- inhibition of autophosphorylation of Y223 (mutant BTK C481T): can inhibit
- mean apparent clearance ([4]; (37.2%) printed as spread): 2.05 L/h
- median time to reach peak plasma concentration (tmax) ([4]; range 0.833 to 4.15 h): approximately 2 h
- effective half-life [4]: approximately 19 h
- absolute bioavailability ([4]; single oral 200 mg dose, range 75.9–90.9%): 85.5%
- permeability in vitro [5]: high
- metabolism in vitro [7]: primarily metabolized by CYP3A4 and direct glucuronidation by UGT1A8 and UGT1A9
